Activity calls are given as the source filed them. The rule behind the calls is not given here.

One data set deals with HCT-116. Kind of data set: Cytotoxicity against human HCT116 cells after 72 hrs by SRB assay. The class given is functional, cell-based. The settings on record: HCT-116, 72 h. Summed up: (§1)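 MX-1 and HCT-116 solid tumor cells were exposed 72 h, with growth read by SRB staining on a microplate spectrophotometer. IC50 came from median-effect analysis of dose-effect data at six or seven concentrations.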

The test system of data set [1] is Mus musculus. Nature of the data set: Toxicity in human MX1 cells xenografted athymic nude Swiss mouse assessed as body weight loss at 50 and 60 mg/kg, iv every two days for three times followed by 70 mg/kg, iv every two days for two times relative to control. In kind it is organism-based. To be noted: in vivo. On the technique in general: Xenograft models place foreign cells or tissue in a host animal.

For data set [2], the system named is CCRF-CEM. Kind of data set: Cytotoxicity against human taxol-resistant CCRF-CEM cells after 72 hrs by XTT assay. In kind it is functional, cell-based. Summed up:
(§2)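 CCRF-CEM and its Taxol- and vinblastine-resistant sublines were incubated 72 h, then given phenazine methosulfate-XTT for 6 h at 37 °C. Absorbance was read at 450 and 630 nm. IC50 came from median-effect analysis of dose-effect data at six or seven concentrations.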
For orientation: Formazan colour is commonly taken as a measure of viable cells.

Data set [3] deals with Mus musculus. Nature of the data set: Toxicity in human MX1 cells xenografted athymic nude Swiss mouse assessed as mouse mortality at 50 and 60 mg/kg, iv every two days for three times followed by 70 mg/kg, iv every two days for two times. In kind it is organism-based. The settings on record: in vivo.
The subject of data set [4] is CCRF-CEM. Kind of data set: Ratio of IC50 for human vinblastine-resistant CCRF-CEM cells to IC50 for human CCRF-CEM cells. The class given is functional.
The subject of data set [5] is MX1. Kind of data set: Cytotoxicity against human MX1 cells after 72 hrs by SRB assay. In kind it is functional, cell-based. The settings on record: MX1, 72 h. The method in brief:
as §1

In data set [6] the test system is CCRF-CEM. Nature of the data set: Cytotoxicity against human CCRF-CEM cells after 72 hrs by XTT assay. The class given is functional, cell-based. Summed up:
as §2

In data set [7] the test system is CCRF-CEM. Nature of the data set: Cytotoxicity against human vinblastine-resistant CCRF-CEM cells after 72 hrs by XTT assay. The class given is functional, cell-based. The method in brief:
as §2

Data set [8] relates to MX1. Nature of the data set: Antitumor activity against human MX1 cells xenografted in athymic nude Swiss mouse assessed as tumor growth inhibition at 50 and 60 mg/kg, iv every two days for three times followed by 70 mg/kg, iv every two days for two times relative to control. The class given is functional. Further details: scale not given: the % may be the effect or the level left.

Data set [9] concerns CCRF-CEM. Kind of data set: Ratio of IC50 for human taxol-resistant CCRF-CEM cells to IC50 for human CCRF-CEM cells. In kind it is functional.
The subject of data set [10] is MX1. Kind of data set: Antitumor activity against human MX1 cells xenografted in athymic nude Swiss mouse assessed as tumor growth inhibition at 30 mg/kg, iv every two days for three times followed by 40 mg/kg, iv every two days for 5 times relative to control. In kind it is functional. Further details: scale not given: the % may be the effect or the level left.
Data set [11] concerns Mus musculus. Kind of data set: Toxicity in human PC3 cells xenografted athymic nude Swiss mouse assessed as body weight loss at 55 mg/kg, iv every two days for six times relative to control. The class given is organism-based, PC-3. Also noted: dose 55 mg/kg, route intravenous. The settings on record: in vivo.
In data set [12] the test system is Mus musculus. Nature of the data set: Toxicity in human MX1 cells xenografted athymic nude Swiss mouse assessed as mouse mortality at 30 mg/kg, iv every two days for three times followed by 40 mg/kg, iv every two days for 5 times. In kind it is organism-based. The settings on record: in vivo.
For data set [13], the system named is Mus musculus. Kind of data set: Toxicity in human PC3 cells xenografted athymic nude Swiss mouse assessed as mouse mortality at 55 mg/kg, iv every two days for six times. In kind it is organism-based, PC-3. Also noted: dose 55 mg/kg, route intravenous. The settings on record: in vivo.
Data set [14] deals with Mus musculus. Kind of data set: Toxicity in human MX1 cells xenografted athymic nude Swiss mouse assessed as body weight loss at 30 mg/kg, iv every two days for three times followed by 40 mg/kg, iv every two days for 5 times relative to control. In kind it is organism-based. The settings on record: in vivo.
The test system of another data set is Nucleic Acid. Kind of data set: Induction of pEGFP-N1 plasmid DNA interstrand cross-linking at 1 to 20 uM by alkaline agarose gel shift assay. In kind it is nucleic-acid assay. Summed up: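 pEGFP-N1 plasmid DNA (1500 ng) was incubated with compound (1, 10, 20 μM) in 3 mM NaCl/1 mM sodium phosphate pH 7.4/1 mM EDTA for 2 h at 37 °C. It was then BamHI-linearized, ethanol-precipitated and denatured in 0.5 N NaOH-10 mM EDTA. Samples were run on a 0.8% alkaline agarose gel at 4 °C, 18 V for 22 h, stained with ethidium bromide.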
For orientation: Mobility shift assays separate free from complexed probe on a gel.

Data set [15] in a line: Cytotoxicity against human H1299 cells after 72 hrs by Alamar blue assay. In kind it is functional, cell-based. To be noted: NCI-H1299, 72 h. The method in brief:
(§3)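 H1299 and PC3 cells were exposed 72 h, then given Alamar blue for 6 h at 37 °C. Absorbance was read at 570 and 600 nm. IC50 came from median-effect analysis of dose-effect data at six or seven concentrations.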

Data set [16] relates to PC-3. Kind of data set: Cytotoxicity against human PC3 cells after 72 hrs by Alamar blue assay. In kind it is functional, cell-based. To be noted: PC-3, 72 h. The method in brief:
as §3

Data set [17] has as its system PC-3. Kind of data set: Anticancer activity against human PC3 cells xenografted in athymic nude Swiss mouse assessed as tumor growth inhibition at 55 mg/kg, iv every two days for six times relative to control. In kind it is functional. Further details: scale not given: the % may be the effect or the level left.
The nature of data set [18]: Cell cycle arrest in human H1299 cells assessed as accumulation at S phase at 10 uM after 24 hrs using propidium iodide staining by flow cytometry (reference value: 24.9 +/- 3.3%). In kind it is functional, cell-based. To be noted: NCI-H1299. Summed up:
(§4)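 H1299 cells were exposed 24 h, then trypsinized, PBS-washed and fixed in ice-cold 70% ethanol for 30 min. They were stained with 4 μg/mL propidium iodide in PBS containing 1% Triton X-100 and 0.1 mg/mL RNase A. Cell-cycle distribution was read by flow cytometry.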

Data set [19] can be described thus: Cell cycle arrest in human H1299 cells assessed as accumulation at G2/M phase at 5 uM after 24 hrs using propidium iodide staining by flow cytometry (reference value: 21.5 +/- 0.6%). The settings on record: NCI-H1299. The class given is functional, cell-based. The method in brief: as §4
Data set [20] can be described thus: Cell cycle arrest in human H1299 cells assessed as accumulation at S phase at 5 uM after 24 hrs using propidium iodide staining by flow cytometry (reference value: 24.9 +/- 3.3%). The class given is functional, cell-based. The settings on record: NCI-H1299. The method in brief: as §4
The nature of data set [21]: Cell cycle arrest in human H1299 cells assessed as accumulation at G1 phase at 20 uM after 24 hrs using propidium iodide staining by flow cytometry (reference value: 44.8 +/- 3%). To be noted: NCI-H1299. In kind it is functional, cell-based. Summed up: as §4
Data set [22] in a line: Cell cycle arrest in human H1299 cells assessed as accumulation at S phase at 20 uM after 24 hrs using propidium iodide staining by flow cytometry (reference value: 24.9 +/- 3.3%). The class given is functional, cell-based. The settings on record: NCI-H1299. Summed up:
as §4

The nature of data set [23]: Cell cycle arrest in human H1299 cells assessed as accumulation at sub G1 phase at 20 uM after 24 hrs using propidium iodide staining by flow cytometry (reference value: 8.8 +/- 6.9%). In kind it is functional, cell-based. The settings on record: NCI-H1299. The method in brief:
as §4

A short description of data set [24]: Cell cycle arrest in human H1299 cells assessed as accumulation at G2/M phase at 10 uM after 24 hrs using propidium iodide staining by flow cytometry (reference value: 21.5 +/- 0.6%). The settings on record: NCI-H1299. In kind it is functional, cell-based. The method in brief: as §4
Data set [25] deals with MX1. Kind of data set: Antitumor activity against human MX1 cells xenografted in athymic nude Swiss mouse assessed as tumor growth inhibition at 30 mg/kg, iv every two days for three times followed by 35 mg/kg, iv every two days for 5 times relative to control. Further details: scale not given: the % may be the effect or the level left. In kind it is functional.
A short description of data set [26]: Cell cycle arrest in human H1299 cells assessed as accumulation at sub G1 phase at 5 uM after 24 hrs using propidium iodide staining by flow cytometry (reference value: 8.8 +/- 6.9%). The class given is functional, cell-based. To be noted: NCI-H1299. The method in brief:
as §4

Data set [27] is described as follows: Cell cycle arrest in human H1299 cells assessed as accumulation at sub G1 phase at 10 uM after 24 hrs using propidium iodide staining by flow cytometry (reference value: 8.8 +/- 6.9%). In kind it is functional, cell-based. The settings on record: NCI-H1299. The method in brief: as §4
Data set [28] can be described thus: Cell cycle arrest in human H1299 cells assessed as accumulation at G2/M phase at 20 uM after 24 hrs using propidium iodide staining by flow cytometry (reference value: 21.5 +/- 0.6%). The class given is functional, cell-based. To be noted: NCI-H1299. The method in brief: as §4
A short description of data set [29]: Cell cycle arrest in human H1299 cells assessed as accumulation at G1 phase at 10 uM after 24 hrs using propidium iodide staining by flow cytometry (reference value: 44.8 +/- 3%). The class given is functional, cell-based. The settings on record: NCI-H1299. Summed up:
as §4

The test system of data set [30] is Mus musculus. Kind of data set: Toxicity in human MX1 cells xenografted athymic nude Swiss mouse assessed as body weight loss at 30 mg/kg, iv every two days for three times followed by 35 mg/kg, iv every two days for 5 times relative to control. To be noted: in vivo. In kind it is organism-based.
Data set [31] is described as follows: Cell cycle arrest in human H1299 cells assessed as accumulation at G1 phase at 5 uM after 24 hrs using propidium iodide staining by flow cytometry (reference value: 44.8 +/- 3%). The class given is functional, cell-based. To be noted: NCI-H1299. The method in brief:
as §4

For data set [32], the system named is Mus musculus. Kind of data set: Toxicity in human MX1 cells xenografted athymic nude Swiss mouse assessed as mouse mortality at 30 mg/kg, iv every two days for three times followed by 35 mg/kg, iv every two days for 5 times. In kind it is organism-based. The settings on record: in vivo.

As usually defined, the IC50 is the concentration that gives 50% inhibition. Turning to `O=C(Nc1ccc(N(CCCl)CCCl)cc1)Nc1ccc2ncnc(Nc3ccc(F)c(Cl)c3)c2c1`, the IC50 worked out at 3.36 µM in the data set on HCT-116; 1.16 µM with CCRF-CEM [2]; 5.38 µM in the data set with MX1 [5]; 1 µM in the data set on CCRF-CEM [6]; 1.14 µM in the data set on CCRF-CEM [7]. For the same compound, the Activity in the data set with Mus musculus [1] is reported as 5%; with Mus musculus [3] it was “Non-toxic”; in the data set on MX1 [8], 72%. For the same compound, the “Ratio IC50” value came out at 1.14 with CCRF-CEM [4] and 1.16 with CCRF-CEM [9].

Turning to `O=C(Nc1ccc(N(CCCl)CCCl)cc1)Nc1ccc2ncnc(Nc3cccc(Cl)c3F)c2c1`, the Activity in the data set with MX1 [10] is 52%; in the data set on Mus musculus [11], 6%; with Mus musculus [12], “Non-toxic”; in the data set with Mus musculus [13], “Non-toxic”; in the data set on Mus musculus [14], 6%; in the data set with PC-3 [17], 69%. Moreover, the half-inhibitory concentration (IC50) stood at 3.84 µM in the data set on HCT-116; 1.55 µM in the data set on CCRF-CEM [2]; 4.55 µM with MX1 [5]; 0.75 µM with CCRF-CEM [6]; 1.04 µM with CCRF-CEM [7]; 5.52 µM in data set [15]. The 50% inhibitory concentration (IC50) in the data set with PC-3 [16] came to 6.29 µM. For the same compound, the “Ratio IC50” value amounted to 1.39 in the data set with CCRF-CEM [4] and 2.07 in the data set on CCRF-CEM [9]. Also, in the data set on Nucleic Acid, the result was Active.

As to `O=C(Nc1ccc(N(CCCl)CCCl)cc1)Nc1ccc2ncnc(Nc3cccc(Cl)c3)c2c1`, the Activity in [18] is 28.5%; in data set [19], 40%; with Mus musculus [11] it was 11%; in [20] it was 20.6%; in [21], 28.3%; in [22], 23.5%. In addition, the Activity turned out to be 35.3% in data set [23]; 29.3% in data set [24]; 62% in the data set on MX1 [25]; 8.9% in data set [26]; 7.5% in data set [27]; 12.9% in [28]. Besides, the Activity entry was “Non-toxic” with Mus musculus [13]; 34.8% in [29]; 3% in the data set with Mus musculus [30]; 30.5% in data set [31]; 27% in the data set on PC-3 [17]; “Non-toxic” with Mus musculus [32]. Moreover, the IC50 in the data set with HCT-116 came to 7.46 µM; with CCRF-CEM [2] it was 4.56 µM; in the data set on MX1 [5] it was 7.84 µM; in the data set on CCRF-CEM [6] it was 1.66 µM; with CCRF-CEM [7], 3.26 µM; in data set [15] it was 10.5 µM. Besides, the IC50 with PC-3 [16] turned out to be 10.4 µM. Moreover, the “Ratio IC50” value was 1.96 with CCRF-CEM [4] and 2.75 in the data set on CCRF-CEM [9]. Also, the outcome with Nucleic Acid was Active.

The record behind these values is ChEMBL document CHEMBL1795344, “Design, synthesis and antitumor evaluation of phenyl N-mustard-quinazoline conjugates” (Bioorg Med Chem, 2011).
